Reference: PMC9998565 (Clinical Pharmacokinetics, 2023)
One block for each compound: values may come before it.

What was measured:
[1] = Sildenafil pharmacokinetics in plasma; format: in vivo, human
Outline: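 For the co-administered compound, plasma (EDTA K3) was drawn 3, 4, 6, 8, 12 and 24 h after test compound/placebo on days 13–15, with dosing at 2 h. Processing used a deuterated internal standard and methyl tert-butyl ether liquid-liquid extraction, then a validated LC assay. Samples were stored at −20 °C and analysed within 38 days. Log AUC(0–22) and Cmax went through ANOVA per dose; the test/placebo ratio was given with 90% CIs.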

[2] = system: healthy white male volunteers; assay: Hemodynamic profile; format: in vivo, human
Outline: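 Healthy men took test compound 10 mg or placebo once daily for 16 days, with a second test compound (25, 50, 100 mg) ~2 h later on days 13–15. After 15 min supine, seated then standing (2 min) SBP, DBP and HR were taken from 1.25 to ~5 h post-dose on days 0 and 12–15. Baseline was the mean of four seated pre-co-dose values. ANCOVA was run per dose; standing data were descriptive.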

[3] = cited from earlier work
healthy subjects = settings: cited from earlier work
[4] = Vericiguat pharmacokinetics in plasma; format: in vivo, human
Outline: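 Test compound was 10 mg once daily after breakfast. Lithium-heparin plasma was sampled pre-dose and at 0.5–15 h on days 12–15, plus 24 h on day 16. A labelled internal standard was added, then automated acetonitrile/ammonium acetate/formic acid precipitation and validated LC. QC accuracy was 93.88–101.33% and CV 1.24–2.58%; storage was −20 °C, analysis within 36 days. Log AUC(0–24) and Cmax were analysed by ANOVA (administration, subject).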

[5] = system: healthy white male volunteers; assay: Safety and tolerability; format: in vivo, human
Outline: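 Safety covered AEs, coded by MedDRA 19.0; an AE counted as treatment-emergent if it began or worsened from first dose to 30 days post-treatment, and investigators judged relatedness. Fasting haematology, chemistry, coagulation and urinalysis were collected at screening, pre-dose days 0 and 12–15, day 16 and follow-up. Vital signs and ECGs were taken after 15 min supine rest, pre-dose and 5.5 h post-dose (day 12 pre-dose only). All dosed subjects were included.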

[6] = system: patients with HF with reduced ejection fraction; settings: vericiguat 10 mg once daily; cited from earlier work
[7] = system: patients with pulmonary arterial hypertension; settings: 12 weeks, riociguat 1.0–2.5 mg with sildenafil 20 mg three times daily; cited from earlier work
[8] = ANCOVA, day 14, both groups + sildenafil 50 mg
[9] = during treatment with sildenafil, days 13–15
[10] = whole study, both groups also received sildenafil on days 13–15

Increase in sildenafil AUC(0–22), vericiguat group compared with placebo group ([1]; across sildenafil 25–100 mg): 13–22%
Increase in sildenafil Cmax, vericiguat group compared with placebo group ([1]; across sildenafil 25–100 mg): 14–20%
Increase in sildenafil AUC(0–22) with co-administration of vericiguat ([1]; sildenafil 25 mg): 22.4%
Increase in sildenafil Cmax with co-administration of vericiguat ([1]; sildenafil 25 mg): 14.2%
Increase in sildenafil AUC(0–22) with co-administration of vericiguat ([1]; sildenafil 50 mg): 17.1%
Increase in sildenafil Cmax with co-administration of vericiguat ([1]; sildenafil 50 mg): 20.4%
Increase in sildenafil AUC(0–22) with co-administration of vericiguat ([1]; sildenafil 100 mg): 13.0%
Increase in sildenafil Cmax with co-administration of vericiguat ([1]; sildenafil 100 mg): 17.1%
Time required to achieve the geometric mean Cmax of sildenafil ([1]; sildenafil 100 mg, day 15, co-administered with vericiguat): 2 h
Time required to achieve the geometric mean Cmax of sildenafil ([1]; sildenafil 100 mg, day 15, with placebo): 1 h
Increase in sildenafil exposure when co-administered with vericiguat ([1]; sildenafil 25–100 mg): ≤ 22%
SMILES: CCCc1nn(C)c2c(=O)[nH]c(-c3cc(S(=O)(=O)N4CCN(C)CC4)ccc3OCC)nc12 [Sildenafil]
Dose dependency of BP-reducing effect ([2]; 25, 50, 100 mg, placebo group): no clear dose dependency
Mean decreases from baseline in BP ([2]; after single doses of sildenafil on days 13–15, placebo group): ≤ 5.3 mmHg
Mean maximum decreases in BP ([2]; days 13–15, placebo group): ≤ 11.0 mmHg
Terminal half-life [3]: about 4 h
Time to achieve Cmax [3]: 1 to 2 h
Mean maximum decrease in DBP (healthy subjects; healthy volunteers): 5.3 mmHg
Mean maximum decrease in SBP (healthy subjects; healthy volunteers): 8.3 mmHg

SMILES: COC(=O)Nc1c(N)nc(-c2nn(Cc3ccccc3F)c3ncc(F)cc23)nc1N [Vericiguat]
Change in seated HR, LS mean difference ‘vericiguat-placebo’ ([2]; ANCOVA, day 13, both groups + sildenafil 25 mg): 0.96 bpm
Change in seated HR, LS mean difference ‘vericiguat-placebo’ [2, 8]: 0.81 bpm
Change in seated SBP, LS mean difference ‘vericiguat-placebo’ [2, 8]: 1.36 mmHg
Change in seated HR, LS mean difference ‘vericiguat-placebo’ ([2]; ANCOVA, day 15, both groups + sildenafil 100 mg): 1.38 bpm
Maximum SBP when seated or standing ([2]; day 0): 143 mmHg
Minimum SBP when standing ([2]; day 0): 97 mmHg
Standing HR ([2]; day 0): 54–108 bpm
Maximum SBP when seated or standing ([2]; day 12): 141 mmHg
Minimum SBP when standing ([2]; day 12): 93 mmHg
Standing HR ([2]; day 12): 53–102 bpm
Range of standing HR values ([2]; day 13, with sildenafil 25 mg): 54–114 bpm
Range of standing HR values ([2]; day 14, with sildenafil 50 mg): 54–119 bpm
Range of standing HR values ([2]; day 15, with sildenafil 100 mg): 53–127 bpm
Minimum standing SBP ([2]; days 13–15, with sildenafil): 81–91 mmHg
Effect of co-administration of sildenafil on vericiguat pharmacokinetics ([4]; sildenafil 25–100 mg): did not affect
Time at which vericiguat Cmax values were reached post-administration ([4]; vericiguat 10 mg once daily, days 12–15): about 3 h
TEAEs of mild intensity ([5]; by treatment group, whole study): 81.3%
Subjects with dyspepsia (TEAE) ([5]; days 0–12, vericiguat group): 25.0%
Subjects with gastrointestinal disorders (TEAE) ([5]; days 0–12, vericiguat group): 31.3%
Subjects with head discomfort (TEAE) [5, 9]: up to 13.3%
Subjects with headache (TEAE) [5, 9]: up to 21.4%
Effects on ECG parameters, including the QT interval ([5]; in vivo): no relevant effects
Subjects reporting at least one TEAE [5, 10]: All subjects
Subjects with at least one sildenafil-related TEAE [5, 10]: 87.5%
Subjects with at least one vericiguat-related TEAE [5, 10]: 62.5%
Half-life [3]: 20 to 30 h
Onset (time after intake) ([3]; intake with food as recommended): ~ 4 h
Time to achieve maximum plasma concentration (Cmax) ([3]; steady state, after intake): approximately 4 h
Composite endpoint of death from cardiovascular causes or hospitalization for HF, hazard ratio [6]: 0.90
Increases in HR (healthy subjects; healthy subjects, vericiguat 5–15 mg over several days): 4–10 bpm

SMILES: COC(=O)N(C)c1c(N)nc(-c2nn(Cc3ccccc3F)c3ncccc23)nc1N [riociguat]
Standing SBP after dosing lower than with placebo [7]: approximately 10 mmHg
Cmax at (time after intake) [3]: 1 to 1.5 h
Half-life [3]: 7 to 12 h
